Data set [1] is described as follows: Half life in mouse at 50 mg/kg, po. Type of data set: ADME, organism-based. More on the design: dose 50 mg/kg, route oral. Conditions: in vivo, read-out: beta t1/2. An outline of the steps: (§1)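 Oral gavage at 50 mg/kg in 90% saline, 3% ethanol, 7% Tween; inhibitor concentration in plasma followed over 5 h. Values are averages of three animals per species (mice or rats). Reported parameters are AUC, Cmax, Tmax and elimination t1/2.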

Data set [2] in a line: Cmax in mouse at 50 mg/kg, po. Type of data set: ADME, organism-based. Further details: dose 50 mg/kg, route oral. Particulars: in vivo. An outline of the steps:
as §1

The target in data set [3] is T1, Protein farnesyltransferase (PFT) (Plasmodium falciparum) (UniProt Q5EI73+Q5EI74). The data set is described as follows: Inhibition of Plasmodium falciparum PFT at 50 nM.
The subject of a further data set is Plasmodium falciparum. Nature of the data set: Inhibition of Plasmodium falciparum K1 growth as reduced [3H]hypoxanthine incorporation. Type of data set: functional. Conditions: K1, 72 h, read-out: ED50 (the source's name). An outline of the steps: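 Inhibitor in DMSO was added to P. falciparum culture (0.5% parasitemia, 0.5% hematocrit) in RPMI-1640 with 20% human A+ plasma. Cultures were held 48 h at 37 °C under 5% CO2/5% O2/90% N2, then pulsed with [8-3H]hypoxanthine (0.3 μCi) for 24 h more. Cells were harvested and counted by β-scintillation. Background from uninfected RBCs was subtracted, with DMSO set as 100%. ED50 was obtained by linear regression.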

For data set [4], the target named is T1, Protein farnesyltransferase (PFT) (Plasmodium falciparum). The data set is described as follows: Inhibition of Plasmodium falciparum PFT at 5 nM.
Data set [5] is described as follows: AUC in mouse at 50 mg/kg, po. More on the design: dose 50 mg/kg, route oral. The data set is classed as ADME, organism-based. Conditions: plasma. Put shortly: as §1
The nature of data set [6]: Tmax in mouse at 50 mg/kg, po. Type of data set: ADME, organism-based. More on the design: dose 50 mg/kg, route oral. Conditions: in vivo. Put shortly:
as §1

The species entered for another data set is Mus musculus. Nature of the data set: Half life in mouse liver microsome. The data set is classed as ADME. Particulars: microsomes. Put shortly: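 Pooled female liver microsomes were preincubated at 37 °C for 10 min in phosphate buffer with MgCl2, EDTA, an NADPH regenerating system and glucose-6-phosphate dehydrogenase. Inhibitor was then added in DMSO. Samples were quenched with acetonitrile plus internal standard at set time points and frozen at −20 °C. Parent and metabolites were quantified by LC/MS to give t1/2.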

The target in data set [7] is T1, Protein farnesyltransferase (PFT) (Plasmodium falciparum). The data set is described as follows: Selectivity for inhibition of Plasmodium falciparum PFT over rat PFT. Type of data set: protein-complex assay.
Data set [8] addresses T2, Protein farnesyltransferase (PFT) (Plasmodium falciparum, UniProt Q5EI73+Q5EI74).
T2 sequence (Q5EI73 whole entry): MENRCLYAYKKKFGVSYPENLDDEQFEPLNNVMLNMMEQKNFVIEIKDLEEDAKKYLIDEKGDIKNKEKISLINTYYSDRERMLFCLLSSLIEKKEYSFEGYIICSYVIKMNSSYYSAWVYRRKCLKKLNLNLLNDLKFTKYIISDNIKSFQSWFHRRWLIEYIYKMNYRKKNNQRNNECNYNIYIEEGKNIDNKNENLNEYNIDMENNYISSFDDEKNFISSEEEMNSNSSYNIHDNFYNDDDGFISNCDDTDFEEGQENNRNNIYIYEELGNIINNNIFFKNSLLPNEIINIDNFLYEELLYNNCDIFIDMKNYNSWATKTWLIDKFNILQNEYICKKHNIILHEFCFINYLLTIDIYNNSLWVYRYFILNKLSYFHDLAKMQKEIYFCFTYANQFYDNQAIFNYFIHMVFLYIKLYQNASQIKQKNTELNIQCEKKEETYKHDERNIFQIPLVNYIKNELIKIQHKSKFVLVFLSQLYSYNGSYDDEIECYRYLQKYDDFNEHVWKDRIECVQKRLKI
T2 sequence (Q5EI74 whole entry): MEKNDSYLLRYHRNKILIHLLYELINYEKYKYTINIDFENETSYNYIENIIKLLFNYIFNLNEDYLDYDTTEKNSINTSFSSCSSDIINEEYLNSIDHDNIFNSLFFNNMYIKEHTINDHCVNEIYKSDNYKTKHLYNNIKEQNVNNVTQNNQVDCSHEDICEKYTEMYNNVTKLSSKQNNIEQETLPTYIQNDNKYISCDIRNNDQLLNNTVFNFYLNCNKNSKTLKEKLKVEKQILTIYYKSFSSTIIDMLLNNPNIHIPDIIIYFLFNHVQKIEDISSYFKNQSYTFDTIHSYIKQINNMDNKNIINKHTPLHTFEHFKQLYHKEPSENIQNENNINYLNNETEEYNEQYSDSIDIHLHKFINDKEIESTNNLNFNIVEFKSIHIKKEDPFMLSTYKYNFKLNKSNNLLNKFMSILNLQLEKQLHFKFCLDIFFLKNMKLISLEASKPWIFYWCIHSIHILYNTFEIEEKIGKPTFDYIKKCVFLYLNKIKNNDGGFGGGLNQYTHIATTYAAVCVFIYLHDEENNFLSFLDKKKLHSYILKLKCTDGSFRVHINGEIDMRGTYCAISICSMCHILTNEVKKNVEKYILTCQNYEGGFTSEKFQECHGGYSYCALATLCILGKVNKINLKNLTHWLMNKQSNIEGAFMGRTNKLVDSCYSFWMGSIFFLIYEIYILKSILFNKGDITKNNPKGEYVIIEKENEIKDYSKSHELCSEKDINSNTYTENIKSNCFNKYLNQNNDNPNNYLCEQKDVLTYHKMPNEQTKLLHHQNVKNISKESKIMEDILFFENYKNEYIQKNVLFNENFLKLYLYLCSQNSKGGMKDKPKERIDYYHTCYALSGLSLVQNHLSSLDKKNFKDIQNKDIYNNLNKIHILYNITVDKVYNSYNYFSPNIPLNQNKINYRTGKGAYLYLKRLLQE
The data set is described as follows: Inhibition of Plasmodium falciparum PFT. Type of data set: protein-complex assay.

The nature of data set [9]: Apparent permeability in Caco-2 cells. Type of data set: ADME, cell-based. Conditions: human. Background: Passage across Caco-2 layers is used to estimate intestinal permeability.
The nature of data set [10]: AUC in rat at 50 mg/kg, po. The data set is classed as ADME, organism-based. Further details: dose 50 mg/kg, route oral. Conditions: plasma. Put shortly: as §1
Data set [11] can be described thus: Cmax in rat at 50 mg/kg, po. The data set is classed as ADME, organism-based. Further details: dose 50 mg/kg, route oral. Conditions: in vivo. Put shortly:
as §1

As a reminder, the Cmax is the maximum level reached in the sampled fluid or tissue. In general, inhibition refers to the percentage by which the read-out fell short of the control. For orientation: AUC means concentration integrated over time. Read a low AUC as less exposure. One may read the Tmax as the time from dosing to the highest level. In the case of `Cn1cnc(S(=O)(=O)N(CCN(Cc2cncn2C)c2ccc(C#N)cc2)Cc2ccccc2)c1`, in data set [1], the half-life was found to be 95.9 min. In data set [2], this compound yielded a Cmax of 740 nM. Besides, the results for the inhibition in [3] and in [4] were 98% and 86%, respectively. Besides, the EC50 in the data set on Plasmodium falciparum is 367 nM. This compound gave an AUC in [5] of 1.87 µM·h. Also, the Tmax in data set [6] is 30 min.
A word on the IC50: it is the midpoint of a concentration-inhibition curve. High values mean a need for much substance, low ones inhibition by little substance. As to `Cn1cnc(S(=O)(=O)N(CCN(Cc2cncn2C)c2ccc(C#N)cc2)Cc2ccc(-c3ccccc3)cc2)c1`, the T1/2 in the data set listed under Mus musculus was 3 min. In addition, in data set [7], the Selectivity ratio was found to be 3.7. The figures for the inhibition in [3] and in data set [4] were 19% and 10%, respectively. In data set [8], this compound yielded an IC50 of 240 nM.
In general, Papp refers to the rate of passage across a membrane or cell layer, normalised by area and donor concentration. On to `Cn1cnc(S(=O)(=O)N(CCN(Cc2cncn2C)c2ccc(C#N)cc2)CC2CCCCC2)c1`, for which, in data set [7], the Selectivity ratio was found to be 1.7. The inhibition was 93% in data set [3] and 63% in [4]. Moreover, the IC50 in data set [8] stood at 4.5 nM. Besides, the Papp in [9] was 1.5 ×10⁻⁶ cm/s.
In data set [10], `Cc1ccccc1CN(CCN(Cc1cncn1C)c1ccc(C#N)cc1)S(=O)(=O)c1cn(C)cn1` had an AUC of 1.72 µM·h. Moreover, the highest level in data set [11] (Cmax) was 1050 nM. Further, the values for the inhibition in data set [3] and in data set [4] were 99% and 95%, respectively. Moreover, the IC50 in data set [8] was found to be 0.6 nM. Moreover, the Tmax in data set [6] was 40 min.

These data come from ChEMBL document CHEMBL1137254, “Structurally simple, potent, Plasmodium selective farnesyltransferase inhibitors that arrest the growth of malaria parasites” (J Med Chem, 2006).
